What was measured:
Type in all cases: functional
A498 = assay: Cytotoxicity against human A498 cells; settings: read-out: pTGI (converted)
Summary of the method: (§1)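 Tested in a 60-cell-line human tumor panel screen; the read-out is growth inhibition, reported as GI50 for each cell line.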

BT-549 = assay: Cytotoxicity against human BT549 cells; summary of the method: as §1
MDA-MB-435 = assay: Cytotoxicity against human MDA-MB-435 cells; summary of the method: as §1
NCI-H226 = assay: Cytotoxicity against human NCI-H226 cells; summary of the method: as §1
SK-MEL-2 = assay: Cytotoxicity against human SK-MEL-2 cells; summary of the method: as §1
MDA-MB-468 = assay: Cytotoxicity against human MDA-MB-468 cells; summary of the method: as §1
ACHN = assay: Cytotoxicity against human ACHN cells; summary of the method: as §1
[1] = Cytotoxicity against human NCI-ADR-RES cells; summary of the method: as §1
[2] = Cytotoxicity against human OVCAR4 cells; summary of the method: as §1
NCI-H460 = assay: Cytotoxicity against human NCI-H460 cells; summary of the method: as §1
SF-295 = assay: Cytotoxicity against human SF295 cells; summary of the method: as §1
[3] = Cytotoxicity against human OVCAR3 cells; summary of the method: as §1
SF-268 = assay: Cytotoxicity against human SF268 cells; summary of the method: as §1
SK-OV-3 = assay: Cytotoxicity against human SKOV3 cells; summary of the method: as §1
PC-3 = assay: Cytotoxicity against human PC3 cells; summary of the method: as §1
CCRF-CEM = assay: Cytotoxicity against human CCRF-CEM cells
LOX IMVI = assay: Cytotoxicity against human LOXIMVI cells; summary of the method: as §1
SNB-19 = assay: Cytotoxicity against human SNB19 cells; summary of the method: as §1
CAKI-1 = assay: Cytotoxicity against human Caki1 cells; summary of the method: as §1
MOLT-4 = assay: Cytotoxicity against human MOLT4 cells; summary of the method: as §1
SK-MEL-5 = assay: Cytotoxicity against human SK-MEL-5 cells; summary of the method: as §1
SR = assay: Cytotoxicity against human SR cells
Summary of the method: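 Cell line run as part of the 60-cell-line screening panel; growth inhibition was reported as a GI50 for each line.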

[4] = read-out: pLC50 (the source's name) (converted)

Compound: CC1(C)[C@H](O)CC[C@@]2(C)Oc3c(O)cc(/C=C/c4cc(O)c5cc[nH]c5c4)cc3C[C@H]12
- TGI (A498): 11.7 µM
- GI50 (BT-549): 21.4 nM
- CC50 (BT-549; [4]): 57.5 µM
- TGI (BT-549; read-out: pTGI (converted)): 5.37 µM
- GI50 (MDA-MB-435): 661 nM
- CC50 (MDA-MB-435; [4]): 51.3 µM
- TGI (MDA-MB-435; read-out: pTGI (converted)): 9.55 µM
- GI50 (NCI-H226): 19.5 µM
- CC50 (NCI-H226; [4]): > 100 µM
- TGI (NCI-H226; read-out: pTGI (converted)): 75.9 µM
- GI50 (SK-MEL-2): 759 nM
- CC50 (SK-MEL-2; [4]): 97.7 µM
- TGI (SK-MEL-2; read-out: pTGI (converted)): 21.4 µM
- GI50 (MDA-MB-468): 1200 nM
- LC50 (MDA-MB-468): 36.3 µM
- TGI (MDA-MB-468; read-out: pTGI (converted)): 5.13 µM
- GI50 (ACHN): 2140 nM
- LC50 (concentration killing 50% of cells) (ACHN): > 100 µM
- TGI (ACHN; read-out: pTGI (converted)): 30.9 µM
- GI50 [1]: 3.24 µM
- CC50 [1, 4]: > 100 µM
- TGI ([1]; read-out: pTGI (converted)): 31.6 µM
- GI50 ([2]; OVCAR-4): 5.01 µM
- CC50 ([2]; OVCAR-4, read-out: pLC50 (the source's name) (converted)): 91.2 µM
- TGI ([2]; OVCAR-4, read-out: pTGI (converted)): 42.7 µM
- GI50 (NCI-H460): 550 nM
- CC50 (NCI-H460; [4]): 6.31 µM
- TGI (NCI-H460; read-out: pTGI (converted)): 2140 nM
- GI50 (SF-295; read-out: GI50): 89 nM
- GI50 (SF-295; read-out: pGI50 (converted)): 89.1 nM
- CC50 (SF-295; [4]): 3.16 µM
- TGI (SF-295; read-out: pTGI (converted)): 427 nM
- GI50 ([3]; OVCAR-3): 3.47 µM
- CC50 ([3]; OVCAR-3, read-out: pLC50 (the source's name) (converted)): 66.1 µM
- TGI ([3]; OVCAR-3, read-out: pTGI (converted)): 21.4 µM
- GI50 (SF-268): 589 nM
- CC50 (SF-268; [4]): 79.4 µM
- TGI (SF-268; read-out: pTGI (converted)): 26.3 µM
- GI50 (SK-OV-3): 1950 nM
- LC50 (SK-OV-3): > 100 µM
- TGI (SK-OV-3; read-out: pTGI (converted)): 18.6 µM
- GI50 (PC-3): 245 nM
- LC50 (PC-3): 55 µM
- TGI (PC-3; read-out: pTGI (converted)): 4.07 µM
- GI50 (CCRF-CEM): 219 nM
- CC50 (CCRF-CEM; [4]): > 100 µM
- TGI (CCRF-CEM; read-out: pTGI (converted)): 14.1 µM
- GI50 (LOX IMVI): 178 nM
- CC50 (LOX IMVI; [4]): 5.62 µM
- TGI (LOX IMVI; read-out: pTGI (converted)): 1580 nM
- GI50 (SNB-19): 1120 nM
- CC50 (SNB-19; [4]): > 100 µM
- TGI (SNB-19; read-out: pTGI (converted)): 26.9 µM
- GI50 (CAKI-1): 120 nM
- LC50 (CAKI-1): 15.1 µM
- TGI (CAKI-1; read-out: pTGI (converted)): 676 nM
- GI50 (MOLT-4): 43.6 nM
- CC50 (MOLT-4; [4]): > 100 µM
- TGI (MOLT-4; read-out: pTGI (converted)): 617 nM
- GI50 (SK-MEL-5): 372 nM
- CC50 (SK-MEL-5; [4]): 3.98 µM
- TGI (SK-MEL-5; read-out: pTGI (converted)): 1510 nM
- GI50 (SR): 123 nM
- CC50 (SR; [4]): > 100 µM
- TGI (SR; read-out: pTGI (converted)): 21.4 µM

Reference: ChEMBL document CHEMBL3232844, “Synthesis and structure activity relationships of schweinfurthin indoles” (2014)
